Test results from ChEMBL document CHEMBL4732065 (Eur J Med Chem, 2021).
pIC50: −log10 of the molar value. Values after ≈ are worked out from the molar mass of the structure shown.

Molecular target: T1, Cytochrome P450 1B1 (Homo sapiens, UniProt Q16678)
T1 sequence (Q16678 whole entry): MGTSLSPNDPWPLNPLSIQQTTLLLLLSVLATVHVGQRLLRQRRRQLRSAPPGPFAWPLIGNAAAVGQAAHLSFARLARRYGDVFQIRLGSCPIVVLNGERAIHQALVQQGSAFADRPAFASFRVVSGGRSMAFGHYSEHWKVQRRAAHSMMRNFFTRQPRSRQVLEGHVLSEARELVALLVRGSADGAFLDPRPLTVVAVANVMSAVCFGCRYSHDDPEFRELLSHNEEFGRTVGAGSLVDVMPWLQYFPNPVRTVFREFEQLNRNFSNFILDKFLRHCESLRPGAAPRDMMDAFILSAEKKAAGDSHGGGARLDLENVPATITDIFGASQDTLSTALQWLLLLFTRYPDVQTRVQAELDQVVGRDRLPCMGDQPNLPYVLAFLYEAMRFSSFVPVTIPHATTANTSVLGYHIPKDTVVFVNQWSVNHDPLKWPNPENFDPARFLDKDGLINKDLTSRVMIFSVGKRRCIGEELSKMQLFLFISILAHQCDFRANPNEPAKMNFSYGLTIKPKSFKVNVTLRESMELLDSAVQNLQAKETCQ
Assay: Inhibition of recombinant human CYP1B1 using 7-ethoxyresorufin as substrate after 35 mins in presence of NADP+ by EROD assay
Conditions: not given
Summary of the method: (§1)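 Recombinant human CYP1 Supersomes co-expressing P450 reductase; 20 fmol CYP1B1, 10 fmol CYP1A1 or 60 fmol CYP1A2 per well. Incubated at 37 °C (1B1 35 min, 1A1 15 min, 1A2 50 min).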

In order of falling pIC50:
1. COc1ccc(OC)c2c1c(OC)cc1c(=O)cc(-c3ccc(F)cn3)oc12  10.15
2. COc1ccc(OC)c2c1c(OC)cc1c(=O)cc(-c3ccc(Cl)cn3)oc12  9.85
3. COc1ccc(OC)c2c1c(OC)cc1c(=O)cc(-c3ccc(N)nc3)oc12  9.01
4. COc1ccc(OC)c2c1c(OC)cc1c(=O)cc(-c3cncc(F)c3)oc12  9.01
5. COc1ccc(OC)c2c1c(OC)cc1c(=O)cc(-c3cncc(Br)c3)oc12  8.96
6. COc1ccc(OC)c2c1c(OC)cc1c(=O)cc(-c3ccco3)oc12  8.92
7. COc1ccc(OC)c2c1c(OC)cc1c(=O)cc(-c3cccc(C)n3)oc12  8.92
8. COc1ccc(OC)c2c1c(OC)cc1c(=O)cc(-c3cncc(C)c3)oc12  8.89
9. COc1ccc(OC)c2c1c(OC)cc1c(=O)cc(-c3cccc(N)n3)oc12  8.19
10. COc1ccc(OC)c2c1c(OC)cc1c(=O)cc(-c3cccc(O)n3)oc12  8.11
11. COc1ccc(OC)c2c1c(OC)cc1c(=O)cc(-c3c[nH]c4ncccc34)oc12  6.72

Molecular target: T2, Cytochrome P450 1A1 (Homo sapiens, UniProt P04798)
T2 sequence (P04798 whole entry): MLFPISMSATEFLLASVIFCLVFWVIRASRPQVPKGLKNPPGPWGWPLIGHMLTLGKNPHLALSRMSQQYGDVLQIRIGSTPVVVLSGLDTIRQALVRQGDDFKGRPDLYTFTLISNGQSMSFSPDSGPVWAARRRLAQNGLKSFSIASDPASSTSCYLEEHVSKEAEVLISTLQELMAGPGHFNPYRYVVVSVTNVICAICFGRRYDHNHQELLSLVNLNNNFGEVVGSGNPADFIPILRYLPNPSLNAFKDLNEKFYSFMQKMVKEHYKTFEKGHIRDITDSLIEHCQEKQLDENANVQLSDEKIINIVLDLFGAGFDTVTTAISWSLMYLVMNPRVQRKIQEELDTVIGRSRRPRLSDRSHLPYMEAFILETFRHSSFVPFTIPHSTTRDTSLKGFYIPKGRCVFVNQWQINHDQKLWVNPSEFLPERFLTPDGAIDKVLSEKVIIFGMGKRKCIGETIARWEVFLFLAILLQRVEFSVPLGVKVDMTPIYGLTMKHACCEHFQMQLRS
Assay: Inhibition of recombinant human CYP1A1 using 7-ethoxyresorufin as substrate after 15 mins in presence of NADP+ by EROD assay
Type: ADME
Conditions: not given
Summary of the method: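 Recombinant human CYP1 Supersomes co-expressing P450 reductase; 20 fmol CYP1B1, 10 fmol CYP1A1 or 60 fmol CYP1A2 per well. Incubated at 37 °C (1B1 35 min, 1A1 15 min, 1A2 50 min). Stopped with cold methanol; fluorescence read at 544/590 nm; triplicates.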

In order of falling pIC50:
1. COc1ccc(OC)c2c1c(OC)cc1c(=O)cc(-c3ccc(Cl)cn3)oc12  8.80
2. COc1ccc(OC)c2c1c(OC)cc1c(=O)cc(-c3cncc(C)c3)oc12  8.16
3. COc1ccc(OC)c2c1c(OC)cc1c(=O)cc(-c3cncc(Br)c3)oc12  8.10
4. COc1ccc(OC)c2c1c(OC)cc1c(=O)cc(-c3ccco3)oc12  7.86
5. COc1ccc(OC)c2c1c(OC)cc1c(=O)cc(-c3ccc(F)cn3)oc12  7.77
6. COc1ccc(OC)c2c1c(OC)cc1c(=O)cc(-c3cncc(F)c3)oc12  7.75
7. COc1ccc(OC)c2c1c(OC)cc1c(=O)cc(-c3cccc(C)n3)oc12  7.70
8. COc1ccc(OC)c2c1c(OC)cc1c(=O)cc(-c3c[nH]c4ncccc34)oc12  7.62
9. COc1ccc(OC)c2c1c(OC)cc1c(=O)cc(-c3ccc(N)nc3)oc12  7.51
10. COc1ccc(OC)c2c1c(OC)cc1c(=O)cc(-c3cccc(N)n3)oc12  7.25
11. COc1ccc(OC)c2c1c(OC)cc1c(=O)cc(-c3cccc(O)n3)oc12  6.49

Molecular target: T3, Cytochrome P450 1A2 (Homo sapiens, UniProt P05177)
T3 sequence (P05177 whole entry): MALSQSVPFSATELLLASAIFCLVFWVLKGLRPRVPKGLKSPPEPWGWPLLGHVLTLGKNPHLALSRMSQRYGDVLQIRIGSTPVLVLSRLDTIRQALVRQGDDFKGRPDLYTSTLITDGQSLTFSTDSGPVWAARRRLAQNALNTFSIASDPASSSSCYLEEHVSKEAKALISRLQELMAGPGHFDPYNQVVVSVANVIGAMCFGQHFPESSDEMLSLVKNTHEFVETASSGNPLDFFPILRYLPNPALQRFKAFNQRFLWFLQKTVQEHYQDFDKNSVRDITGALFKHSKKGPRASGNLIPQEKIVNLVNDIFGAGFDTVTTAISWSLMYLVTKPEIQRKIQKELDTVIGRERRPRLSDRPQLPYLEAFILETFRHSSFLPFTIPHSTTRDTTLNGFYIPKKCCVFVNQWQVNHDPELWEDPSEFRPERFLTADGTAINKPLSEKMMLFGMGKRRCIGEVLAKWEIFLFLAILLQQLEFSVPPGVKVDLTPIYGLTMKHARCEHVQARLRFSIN
Assay: Inhibition of recombinant human CYP1A2 using 7-ethoxyresorufin as substrate after 50 mins in presence of NADP+ by EROD assay
Type: ADME
Conditions: not given
Summary of the method: as §1

Compared with `COc1ccc(OC)c2c1c(OC)cc1c(=O)cc(-c3ccc(N)nc3)oc12`, `COc1ccc(OC)c2c1c(OC)cc1c(=O)cc(-c3ccc(Cl)cn3)oc12` is 0.29 log units lower in pIC50: 6.97 for the first, 6.68 for the second.

First: COc1ccc(OC)c2c1c(OC)cc1c(=O)cc(-c3ccc(F)cn3)oc12
Second: COc1ccc(OC)c2c1c(OC)cc1c(=O)cc(-c3cncc(F)c3)oc12
The pIC50 of the first is lower: less than 6.00 for the first, 6.85 for the second.

First: COc1ccc(OC)c2c1c(OC)cc1c(=O)cc(-c3cncc(C)c3)oc12
Second: COc1ccc(OC)c2c1c(OC)cc1c(=O)cc(-c3cncc(Br)c3)oc12
The pIC50 of the first is 0.66 log units higher: 6.79 for the first, 6.13 for the second.

First: COc1ccc(OC)c2c1c(OC)cc1c(=O)cc(-c3ccco3)oc12
Second: COc1ccc(OC)c2c1c(OC)cc1c(=O)cc(-c3cccc(C)n3)oc12
The pIC50 of the first is 0.34 log units higher: 7.17 for the first, 6.83 for the second. The first is the more potent here.

`COc1ccc(OC)c2c1c(OC)cc1c(=O)cc(-c3c[nH]c4ncccc34)oc12` and `COc1ccc(OC)c2c1c(OC)cc1c(=O)cc(-c3cccc(O)n3)oc12` cannot be ordered by pIC50: less than 6.00 for the first, less than 6.00 for the second.

Compound `COc1ccc(OC)c2c1c(OC)cc1c(=O)cc(-c3cccc(N)n3)oc12` has a pIC50 of less than 6.00.

Species: Homo sapiens
Assay: Selectivity index, ratio of IC50 for recombinant human CYP1A1 to IC50 for recombinant human CYP1B1
Conditions: not given

In order of rising Ratio IC50:
1. COc1ccc(OC)c2c1c(OC)cc1c(=O)cc(-c3c[nH]c4ncccc34)oc12  0.1
2. COc1ccc(OC)c2c1c(OC)cc1c(=O)cc(-c3cncc(C)c3)oc12  5.3
3. COc1ccc(OC)c2c1c(OC)cc1c(=O)cc(-c3cncc(Br)c3)oc12  7.3
4. COc1ccc(OC)c2c1c(OC)cc1c(=O)cc(-c3cccc(N)n3)oc12  8.7
5. COc1ccc(OC)c2c1c(OC)cc1c(=O)cc(-c3ccc(Cl)cn3)oc12  11.4
6. COc1ccc(OC)c2c1c(OC)cc1c(=O)cc(-c3ccco3)oc12  11.5
7. COc1ccc(OC)c2c1c(OC)cc1c(=O)cc(-c3cccc(C)n3)oc12  16.6
8. COc1ccc(OC)c2c1c(OC)cc1c(=O)cc(-c3cncc(F)c3)oc12  18.1
9. COc1ccc(OC)c2c1c(OC)cc1c(=O)cc(-c3ccc(N)nc3)oc12  31.4
10. COc1ccc(OC)c2c1c(OC)cc1c(=O)cc(-c3cccc(O)n3)oc12  41.9
11. COc1ccc(OC)c2c1c(OC)cc1c(=O)cc(-c3ccc(F)cn3)oc12  240

Species: Homo sapiens
Assay: Selectivity index, ratio of IC50 for recombinant human CYP1A2 to IC50 for recombinant human CYP1B1
Conditions: not given

Compared with `COc1ccc(OC)c2c1c(OC)cc1c(=O)cc(-c3ccc(N)nc3)oc12`, `COc1ccc(OC)c2c1c(OC)cc1c(=O)cc(-c3ccc(Cl)cn3)oc12` is higher in Ratio IC50: 110 for the first, 1490 for the second.

Going from `COc1ccc(OC)c2c1c(OC)cc1c(=O)cc(-c3ccc(F)cn3)oc12` to `COc1ccc(OC)c2c1c(OC)cc1c(=O)cc(-c3cncc(F)c3)oc12`, the Ratio IC50 falls from greater than 14300 to 144.

Going from `COc1ccc(OC)c2c1c(OC)cc1c(=O)cc(-c3cncc(C)c3)oc12` to `COc1ccc(OC)c2c1c(OC)cc1c(=O)cc(-c3cncc(Br)c3)oc12`, the Ratio IC50 rises from 124 to 674.

First: COc1ccc(OC)c2c1c(OC)cc1c(=O)cc(-c3ccco3)oc12
Second: COc1ccc(OC)c2c1c(OC)cc1c(=O)cc(-c3cccc(C)n3)oc12
The Ratio IC50 of the first is lower: 56 for the first, 124 for the second.

`COc1ccc(OC)c2c1c(OC)cc1c(=O)cc(-c3c[nH]c4ncccc34)oc12` and `COc1ccc(OC)c2c1c(OC)cc1c(=O)cc(-c3cccc(O)n3)oc12` cannot be ordered by Ratio IC50: greater than 5.3 for the first, greater than 130 for the second.

Work on `COc1ccc(OC)c2c1c(OC)cc1c(=O)cc(-c3cccc(N)n3)oc12` yielded a Ratio IC50 greater than 154.

Tested on: not listed separately
Assay: Water solubility of compound by HPLC analysis
Type: physicochemical
Conditions: not given
Summary of the method: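 Compound stocks at 5 mg/mL in DCM/MeOH were diluted in MeOH to 125–2000 µg/mL (500–5000 µg/mL for the salt form) and run on C18 HPLC with detection at 360 nm for calibration. A 10 µL injection of supersaturated aqueous solution, diluted if needed, was then analysed. Solubility was calculated from the linear regression.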

Compared with `O=c1cc(-c2ccccc2)oc2c1ccc1ccccc12` [ALPHA-NAPHTHOFLAVONE], `COc1ccc(OC)c2c1c(OC)cc1c(=O)cc(-c3ccc(N)nc3)oc12` is higher in solubility: less than 5 µg/mL for the first, 311 µg/mL (≈ 822 µM) for the second.

`COc1ccc(OC)c2c1c(OC)cc1c(=O)cc(-c3ccc(F)cn3)oc12` showed a solubility of less than 5 µg/mL.

Molecular target: T1, Cytochrome P450 1B1
Assay: Potency index, ratio of IC50 of ANF to IC50 of compound for inhibition of human recombinant CYP1B1
Conditions: read-out: Ratio IC50

In order of rising selectivity ratio:
1. COc1ccc(OC)c2c1c(OC)cc1c(=O)cc(-c3cncc(F)c3)oc12  5
2. COc1ccc(OC)c2c1c(OC)cc1c(=O)cc(-c3cncc(C)c3)oc12  5
3. COc1ccc(OC)c2c1c(OC)cc1c(=O)cc(-c3cncc(Br)c3)oc12  5
4. COc1ccc(OC)c2c1c(OC)cc1c(=O)cc(-c3ccc(F)cn3)oc12  84
